ChEMBL document CHEMBL4219066, “Identification and Mitigation of Reactive Metabolites of 2-Aminoimidazole-Containing Microsomal Prostaglandin E Synthase-1 Inhibitors Terminated Due to Clinical Drug-Induced Liver Injury” (J Med Chem, 2018)
Blank lines part the entries; values can stand above or below the compound they belong to.

What was measured:
[1] = In vivo drug level in human plasma treated with LY3031207 by HPLC-MS analysis; type: ADME, organism-based
[2] = Drug level in human hepatocytes treated with LY3031207 at 2 uM after 4 hrs by LC-MS/MS analysis; type: ADME, cell-based, Hepatocyte
[3] = Drug level in dog hepatocytes treated with LY3031207 at 2 uM after 4 hrs by LC-MS/MS analysis; type: ADME, cell-based, Canis lupus familiaris, Hepatocyte
[4] = In vivo drug level in human urine treated with LY3031207 by HPLC-MS analysis; type: ADME, organism-based
[5] = Drug level in rat hepatocytes treated with LY3031207 at 2 uM after 4 hrs by LC-MS/MS analysis; type: ADME, cell-based, Hepatocyte
[6] = Drug level in Beagle dog plasma treated with LY3023703 at 300 to 600 mg/kg, po measured after 2 hrs post dose by LC/MS analysis; type: ADME, organism-based, Canis lupus familiaris; details: in vivo
[7] = Drug level in rat hepatocytes treated with LY3023703 at 2 uM after 4 hrs by LC-MS/MS analysis; type: ADME, cell-based, Hepatocyte
[8] = In vivo drug level in human urine treated with LY3023703 by HPLC-MS analysis; type: ADME, organism-based
[9] = Drug level in human hepatocytes treated with LY3023703 at 2 uM after 4 hrs by LC-MS/MS analysis; type: ADME, cell-based, Hepatocyte
[10] = In vivo drug level in human plasma treated with LY3023703 by HPLC-MS analysis; type: ADME, organism-based
[11] = Drug level in rat hepatocytes treated with 2-(Difluoromethyl)-N-(4-methyl-5-(4-(trifluoromethyl)-phenyl)-1H-imidazol-2-yl)-5-(pivalamidomethyl)nicotinamide at 2 uM after 4 hrs by LC-MS/MS analysis; type: ADME, cell-based, Hepatocyte
[12] = Drug level in human hepatocytes treated with 2-(Difluoromethyl)-N-(4-methyl-5-(4-(trifluoromethyl)-phenyl)-1H-imidazol-2-yl)-5-(pivalamidomethyl)nicotinamide at 2 uM after 4 hrs by LC-MS/MS analysis; type: ADME, cell-based, Hepatocyte
[13] = Drug level in dog hepatocytes treated with 2-(Difluoromethyl)-N-(4-methyl-5-(4-(trifluoromethyl)-phenyl)-1H-imidazol-2-yl)-5-(pivalamidomethyl)nicotinamide at 2 uM after 4 hrs by LC-MS/MS analysis; type: ADME, cell-based, Canis lupus familiaris, Hepatocyte
[14] = Drug level in human hepatocytes treated with 2 -Chloro-N-(4,5-dimethyl-1H-imidazol-2-yl)-5-(pivalamidomethyl)benzamide at 2 uM after 4 hrs by LC-MS/MS analysis; type: ADME, cell-based, Hepatocyte
[15] = Drug level in rat hepatocytes treated with 2-Chloro-N-(4-methyl-1H-imidazol-2-yl)-5-(pivalamidomethyl)benzamide at 2 uM after 4 hrs by LC-MS/MS analysis; type: ADME, cell-based, Hepatocyte
[16] = Drug level in human hepatocytes treated with 2-Chloro-N-(4-methyl-1H-imidazol-2-yl)-5-(pivalamidomethyl)benzamide at 2 uM after 4 hrs by LC-MS/MS analysis; type: ADME, cell-based, Hepatocyte
[17] = Drug level in rat hepatocytes treated with 2 -Chloro-N-(4,5-dimethyl-1H-imidazol-2-yl)-5-(pivalamidomethyl)benzamide at 2 uM after 4 hrs by LC-MS/MS analysis; type: ADME, cell-based, Hepatocyte
[18] = Drug level in dog hepatocytes treated with LY3023703 at 2 uM after 4 hrs by LC-MS/MS analysis; type: ADME, cell-based, Canis lupus familiaris, Hepatocyte
[19] = Drug metabolism in rat hepatocytes assessed as 2-(2-chloro-5-(pivalamidomethyl)benzamido)-1H-imidazole-4-carboxylic acid formation at 2 uM after 4 hrs by LC-MS/MS analysis; type: ADME, cell-based, Hepatocyte
[20] = Drug metabolism in human hepatocytes assessed as 2-(2-chloro-5-(pivalamidomethyl)benzamido)-1H-imidazole-4-carboxylic acid formation at 2 uM after 4 hrs by LC-MS/MS analysis; type: ADME, cell-based, Hepatocyte
[21] = Drug level in rat hepatocytes treated with 2-(2-Chloro-5-(pivalamidomethyl)benzamido)-N-phenyl-1Himidazole-4-carboxamide at 2 uM after 4 hrs by LC-MS/MS analysis; type: ADME, cell-based, Hepatocyte
[22] = Drug level in human hepatocytes treated with 2-(2-Chloro-5-(pivalamidomethyl)benzamido)-N-phenyl-1Himidazole-4-carboxamide at 2 uM after 4 hrs by LC-MS/MS analysis; type: ADME, cell-based, Hepatocyte
[23] = Drug level in human liver microsomes treated with 2-Chloro-N-(4-methyl-1H-imidazol-2-yl)-5-(pivalamidomethyl)benzamide at 2 uM after 0.5 hrs in presence of 1:1 ratio of unlabeled GSH and [glycine 13C2,15N]-labelled GSH by HPLC-MS analysis; type: ADME, microsome
Procedure, shortened: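 Glutathione-trapping incubation in human liver microsomes fortified with GSH to capture reactive intermediates. Metabolites and GSH adducts were identified by MS.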

Drug metabolism [1]: Metabolite_Detected
Drug metabolism [2]: Metabolite_Detected
Drug metabolism [3]: Metabolite_Detected
Drug metabolism [4]: Metabolite_Detected
Drug metabolism [5]: Metabolite_Detected
Structure (SMILES): CC(C)(C)C(=O)NCc1ccc(Cl)c(C(=O)Nc2nc(O)c[nH]2)c1

Drug metabolism [6]: Metabolite_Detected
Drug metabolism [7]: Metabolite_Detected
Drug metabolism [8]: Metabolite_Detected
Drug metabolism [9]: Metabolite_Detected
Drug metabolism [10]: Metabolite_Detected
Structure (SMILES): Cc1nc(NC(=O)c2cc(CNC(=O)C(C)CO)cnc2C(F)F)[nH]c1-c1ccc(C(F)(F)F)cc1 (configuration not stated)

Drug metabolism [6]: Metabolite_Detected
Structure (SMILES): Cc1nc(N[C@@H]2O[C@H](C(=O)O)[C@@H](O)[C@H](O)[C@H]2O)[nH]c1-c1ccc(C(F)(F)F)cc1

Drug metabolism [6]: Metabolite_Detected
Drug metabolism [7]: Metabolite_Detected
Drug metabolism [9]: Metabolite_Detected
Structure (SMILES): Cc1nc(N)[nH]c1-c1ccc(C(F)(F)F)cc1

Drug metabolism [11]: Metabolite_Detected
Drug metabolism [12]: Metabolite_Detected
Drug metabolism [13]: Metabolite_Detected
Structure (SMILES): CC(C)(C)C(=O)NCc1cnc(C(F)F)c(C(=O)NC(=N)N)c1

Drug metabolism [1]: Metabolite_Detected
Drug metabolism [14]: Metabolite_Detected
Drug metabolism [15]: Metabolite_Detected
Drug metabolism [4]: Metabolite_Detected
Drug metabolism [16]: Metabolite_Detected
Drug metabolism [17]: Metabolite_Detected
Structure (SMILES): CC(C)(C)C(=O)NCc1ccc(Cl)c(C(=O)NC(=N)N)c1

Drug metabolism [7]: Metabolite_Detected
Drug metabolism [10]: Metabolite_Detected
Structure (SMILES): C=C(C)C(=O)NCc1cnc(C(F)F)c(C(=O)Nc2nc(C)c(-c3ccc(C(F)(F)F)cc3)[nH]2)c1

Drug metabolism [6]: Metabolite_Detected
Structure (SMILES): CC(=O)Nc1nc(C)c(-c2ccc(C(F)(F)F)cc2)[nH]1

Drug metabolism [1]: Metabolite_Detected
Drug metabolism [2]: Metabolite_Detected
Drug metabolism [3]: Metabolite_Detected
Drug metabolism [4]: Metabolite_Detected
Drug metabolism [5]: Metabolite_Detected
Structure (SMILES): CC(C)(CO)C(=O)NCc1ccc(Cl)c(C(=O)Nc2ncc[nH]2)c1

Drug metabolism [2]: Metabolite_Detected
Drug metabolism [3]: Metabolite_Detected
Drug metabolism [4]: Metabolite_Detected
Drug metabolism [5]: Metabolite_Detected
Structure (SMILES): CC(C)(C)C(=O)NCc1ccc(Cl)c(C(=O)NC2=NC(O)C(O)N2)c1 (configuration not stated)

Drug metabolism [6]: Metabolite_Detected
Drug metabolism [7]: Metabolite_Detected
Drug metabolism [8]: Metabolite_Detected
Drug metabolism [9]: Metabolite_Detected
Drug metabolism [10]: Metabolite_Detected
Drug metabolism [18]: Metabolite_Detected
Structure (SMILES): Cc1nc(NC(=O)c2cc(CNC(=O)C(C)(C)O)cnc2C(F)F)[nH]c1-c1ccc(C(F)(F)F)cc1

Drug metabolism [19]: Metabolite_Detected
Drug metabolism [15]: Metabolite_Detected
Drug metabolism [20]: Metabolite_Detected
Drug metabolism [16]: Metabolite_Detected
Structure (SMILES): CC(C)(C)C(=O)NCc1ccc(Cl)c(C(=O)Nc2nc(CO)c[nH]2)c1

Drug metabolism [21]: Metabolite_Detected
Drug metabolism [22]: Metabolite_Detected
Structure (SMILES): CC(C)(CO)C(=O)NCc1ccc(Cl)c(C(=O)Nc2nc(C(=O)Nc3ccccc3)c[nH]2)c1

Drug metabolism [14]: Metabolite_Detected
Drug metabolism [17]: Metabolite_Detected
Structure (SMILES): Cc1nc(NC(=O)c2cc(CNC(=O)C(C)(C)CO)ccc2Cl)[nH]c1C

Drug metabolism [11]: Metabolite_Detected
Drug metabolism [12]: Metabolite_Detected
Drug metabolism [13]: Metabolite_Detected
Structure (SMILES): Cc1nc(NC(=O)c2cc(CNC(=O)C(C)(C)CO)cnc2C(F)F)[nH]c1-c1ccc(C(F)(F)F)cc1

Drug metabolism [15]: Metabolite_Detected
Drug metabolism [16]: Metabolite_Detected
Structure (SMILES): Cc1c[nH]c(NC(=O)c2cc(CNC(=O)C(C)(C)CO)ccc2Cl)n1

Drug metabolism [23]: Metabolite_Detected
Structure (SMILES): CC(C)(C)C(=O)NCc1ccc(Cl)c(C(=O)Nc2nc(CSC[C@H](N)C(=O)NCC(=O)O)c[nH]2)c1

Drug metabolism [14]: Metabolite_Detected
Drug metabolism [17]: Metabolite_Detected
Structure (SMILES): Cc1[nH]c(NC(=O)c2cc(CNC(=O)C(C)(C)C)ccc2Cl)nc1CO

Drug metabolism [21]: Metabolite_Detected
Drug metabolism [22]: Metabolite_Detected
Structure (SMILES): CC(C)(C)C(=O)NCc1ccc(Cl)c(C(=O)O)c1

Drug metabolism [13]: Metabolite_Detected
Structure (SMILES): CC(C)(C)C(=O)NCc1cnc(C(F)F)c(C(=O)Nc2nc(CO)c(-c3ccc(C(F)(F)F)cc3)[nH]2)c1

Drug metabolism [23]: Metabolite_Detected
Structure (SMILES): CC(C)(C)C(=O)NCc1ccc(Cl)c(C(=O)Nc2nc(CSC[C@H](NC(=O)CC[C@H](N)C(=O)O)C(=O)NCC(=O)O)c[nH]2)c1

Drug metabolism [8]: Metabolite_Detected
Structure (SMILES): Cc1nc(NC(=O)c2cc(CN)cnc2C(F)F)[nH]c1-c1ccc(C(F)(F)F)cc1

Drug metabolism [4]: Metabolite_Detected
Structure (SMILES): CC(C)(CO)C(=O)NCc1ccc(Cl)c(C(=O)NC(=N)N)c1

Drug metabolism [7]: Metabolite_Detected
Drug metabolism [8]: Metabolite_Detected
Drug metabolism [9]: Metabolite_Detected
Drug metabolism [18]: Metabolite_Detected
Structure (SMILES): CC(C)C(=O)NCc1cnc(C(F)F)c(C(=O)NC(=N)N)c1
